# M5 antag: human M5 muscarinic receptor antagonists, primary screen, CHO cells, Fluo-8 calcium fluorescence. CHO-hM5 cells, ACh EC80. 360,000 tested, 0.59% active. AID 624040, 2012. inhibition, % at 3 µM;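 active = inhibition above a per-plate cutoff, the mean of that plate's test compounds plus 3 SD, cut at about 27% in these data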;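 note: 0% = acetylcholine EC80 with DMSO and 100% = DMSO without agonist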
# M5 ag: human M5 muscarinic receptor agonists, primary screen, CHO-K1 cells, Fluo-8 calcium fluorescence. AID 624037, 2012. CHO-K1 hM5 cells; 0% DMSO wells, 100% maximal acetylcholine response. 360,000 tested, 0.19% active. activation, % at 3 µM;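 active = activation above the run's mean over test compounds plus 3 SD, cut at about 23% in these data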;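 note: signal is peak over basal fluorescence ratio across the kinetic read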
# M1 ag: human M1 muscarinic receptor agonists, primary screen, Fluo-8 calcium fluorescence, CHO-K1 cells, HTS. Muscarinic acetylcholine receptor M1 (Homo sapiens), P11229. CHO-K1 hM1, agonist mode; 0% DMSO, 100% acetylcholine EC100. activation, % at 3 µM. 360,000 tested, 0.33% active. AID 588814, 2011;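 active = activation above the run's mean compound activation plus 3 SD, cut at about 16% in these data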;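 note: peak over basal fluorescence ratio within a 140 s kinetic read after compound addition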
# Target sequence (P11229 whole entry, looked up): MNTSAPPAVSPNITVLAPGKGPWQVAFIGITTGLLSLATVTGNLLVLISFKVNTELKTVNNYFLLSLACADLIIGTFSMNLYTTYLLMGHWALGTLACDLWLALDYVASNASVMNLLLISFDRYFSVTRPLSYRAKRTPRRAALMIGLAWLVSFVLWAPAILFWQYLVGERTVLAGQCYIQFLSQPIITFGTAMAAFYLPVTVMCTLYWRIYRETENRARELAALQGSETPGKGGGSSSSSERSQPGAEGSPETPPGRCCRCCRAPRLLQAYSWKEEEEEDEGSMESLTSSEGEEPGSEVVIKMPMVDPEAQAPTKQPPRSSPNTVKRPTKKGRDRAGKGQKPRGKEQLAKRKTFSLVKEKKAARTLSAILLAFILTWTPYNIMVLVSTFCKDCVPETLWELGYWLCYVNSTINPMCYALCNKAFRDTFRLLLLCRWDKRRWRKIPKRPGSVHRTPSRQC
# CHRM1 antagonist: human M1 muscarinic receptor antagonists, primary screen, CHO-K1 cells, Fluo-8 calcium fluorescence, 1536-well. Muscarinic acetylcholine receptor M1 (Homo sapiens), P11229. CHO-K1 hM1, ACh EC80 antagonist. inhibition, % at 3 µM. 360,000 tested, 1.3% active. AID 588852, 2011;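 active = percent inhibition above its own plate's cutoff, namely the mean of that plate's compound wells plus 3 SD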;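 note: peak over basal fluorescence ratio during 140 s after agonist addition; 0% = ACh EC80 plus DMSO and 100% = DMSO alone without agonist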
# M1 PAM: human M1 muscarinic receptor positive allosteric modulators, primary screen, CHO-K1 cells, Fluo-8 calcium fluorescence, 1536-well. Muscarinic acetylcholine receptor M1 (Homo sapiens), P11229. CHO-K1 hM1, ACh EC20; 0% = ACh EC20, 100% = maximal ACh. activation, % at 3 µM. 360,000 tested, 0.088% active. AID 588819, 2011; in the data active = activation above about 19%, passing the limit was not always enough
# M5 PAM: human M5 muscarinic receptor positive allosteric modulators, primary screen, CHO-K1 cells, Fluo-8 calcium fluorescence | Muscarinic acetylcholine receptor M5 (Homo sapiens), P08912 | CHO-K1 hM5, ACh EC20 PAM; 0% = ACh EC20, 100% = ACh EC100 | activation, % at 3 µM | 360,000 tested, 0.3% active | AID 624038, 2012;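 active = activation above the run cutoff, the mean activation of all test compounds plus 3 SD, cut at about 18% in these data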
#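 Measured by: Fluo-8 calcium fluorescence; material: human M5 receptor in CHO-K1 cells; schedule: Post-acetylcholine fluorescence recording 140 s; benchmarks: low control EC20 acetylcholine (0%), high control EC100 acetylcholine (100%); read-out: Max/basal fluorescence ratio as % of EC20–EC100 ACh window; compound: single dose, 3 µM nominal final test concentration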
# Numbers without * were called inactive; . = no result shown. Hits are enriched below; roughly 2% of the tested compounds scored in any of these assays.
SMILES,M5 antag,M5 ag,M1 ag,CHRM1 antagonist,M1 PAM,M5 PAM
CN(C)Cc1csc(NC(=O)Nc2ccccc2-c2ccccc2)n1,4,-2,-8,28*,-20,-11
CC(C)C#Cc1ccc2c(c1)O[C@@H](CN(C)S(=O)(=O)c1cn(C)cn1)[C@@H](C)CN([C@H](C)CO)S2(=O)=O,2,-1,-4,-13,4,1
Cn1nc(C(F)(F)F)c(-c2ccc(F)cc2)c1NC(=O)Nc1ccc(F)cc1,33*,-2,6,15,-6,-23
COc1ccccc1/C=C(\NC(=O)c1ccc(OC)c(OC)c1)C(=O)Nc1cc([N+](=O)[O-])ccc1C,-7,0,-5,5,-3,-3
CCn1c(=O)c2cc(C(=O)NCCN(C)C)sc2c2ccccc21,-11,-4,-1,-6,2,19*
CN(C)CCCN(C(=O)c1cc(Cl)sc1Cl)c1nc2cc3c(cc2s1)OCO3,42*,-9,-4,96*,-24,-18
CC(C)CN1C(=O)CSCC1(C)C(=O)NCc1ccccc1 (stereo not given),9,0,.,.,.,-6
c1cc(-c2ccc(N3CCOCC3)cc2)n2ccnc2c1,-3,1,-7,-7,8,-3
O=C1N(c2ccccc2)C[C@@H]2C[C@@H](c3cccs3)N3CCC[C@@]123,7,-18,-9,90*,-26,-8
Clc1ccc(CN2CCC(Cc3ccccc3)CC2)cc1,10,-8,-15,45*,-28,-10
CN(C)c1ccc(C(=O)/C=C/c2ccc(Br)cc2)cc1,-4,0,-5,-11,10,0
COc1ccccc1NC(=O)N1CCc2[nH]c3ccc(F)cc3c2C1,1,9,26*,-17,-10,-4
OC1CC2CCC(C1)N2CCCN1c2ccccc2Sc2ccc(Cl)cc21 (stereo not given),26,-9,2,67*,-27,-40
O=Cc1c[nH]c2cccc(OCc3ccccc3)c12,-2,-2,-4,-12,9,-7
CCN(C(=O)CCc1ccccc1)C1CCCCC1,2,-1,-7,-6,6,0
CCOCc1nnc(NC(=O)c2ccco2)s1,3,-7,-1,2,6,4
CCCCN1CCc2c(c3ccccc3n2Cc2ccccc2)C1,4,-5,-10,2,-8,-15
CSc1ccccc1CNC(=O)C1(C)CCCN1CC(C)C (stereo not given),-4,-3,-8,-8,4,7
O=C(OCCN1C(=O)c2ccccc2C1=O)c1ccccc1,3,-2,-1,2,2,-2
COc1ccccc1Cn1c(=O)[nH]c2cccnc21,6,-5,-2,-26,0,41*
CCCCN(C(=O)COC(=O)CSc1ccc([N+](=O)[O-])cc1)c1c(N)n(CCC)c(=O)[nH]c1=O,0,0,-2,4,-1,2
CCCCC[C@@H](C)N1C[C@H](COCc2ccccc2)Oc2cc(N3CC[C@@H](O)C3)ccc2S1(=O)=O,-6,-3,.,.,.,0
O=C(NCCSCc1ccccc1)c1ccc(C2SCC(=O)N2Cc2ccccc2)cc1 (stereo not given),14,-6,-8,60*,-34,-24
CSCCC(=O)N(C)CC1CCCN(CCc2cccc(C(F)(F)F)c2)C1 (stereo not given),10,-21,-8,37*,-23,-3
CCOC(=O)C1(CC2CC2)CCN(Cc2ccc(C(=O)OC)cc2)CC1,24,-19,-5,60*,-24,-19
SMILES,M5 antag,M5 ag,M1 ag,CHRM1 antagonist,M1 PAM,M5 PAM
Cc1nn(CCOc2cccc(Br)c2)c(C)c1[N+](=O)[O-],5,-5,-5,-5,4,1
COc1cc(C(=O)NCC(c2cccs2)N2CCOCC2)ccc1OCc1ccccc1 (stereo not given),1,1,-1,3,4,0
COc1ccc(CNC(=O)Nc2nc(C(N)CCc3ccccc3)cs2)cc1 (stereo not given),5,0,-5,5,-1,-2
COc1cccc(COC(=O)Nc2ccccc2)c1OC,-5,-3,-7,-1,3,-3
CC(C)(C)C(=O)OCc1nc(-c2ccc(C(F)(F)F)cc2)cs1,-15,5,1,-12,16,19*
CCCNS(=O)(=O)c1cc2c(cc1Br)CCN2C(=O)CC,4,1,-3,-6,5,23*
Cn1nc(CC(=O)Nc2ccc3c(c2)OCCO3)c2ccccc2c1=O,32*,6,2,31*,-11,-8
O=C(O)c1ccc(NC2(C(=O)O)CCCC2)cc1,-2,2,6,-9,5,12
COc1ccc(NC(=O)CN(C)C(=O)c2cc(-c3ccc(OC)cc3)nc3ccccc23)cc1,23,0,-2,29*,-10,-29
Cc1cc(C)cc(NC(=O)Nc2ccc(-n3ccc(C(F)(F)F)n3)cc2)c1,22,1,-1,18,-9,-24
O=C(NCCN1CCCCC1)/C(=C/c1ccco1)NC(=O)c1ccccc1,-4,-3,-2,-28,31*,6
COc1c2ccoc2nc2c(OC)c(OCC(OC(C)=O)C(C)(C)O)ccc12 (stereo not given),3,2,-5,-3,3,-3
Cc1cccc(-c2ncc(CN3CCN(C4CCCC4)C(CCO)C3)cn2)c1 (stereo not given),-16,-8,-14,8,-13,6
Cc1ccc(C)c(CNS(=O)(=O)c2c(C)[nH]c(C)c2C(=O)N2CCCCC2)c1,-18,1,0,0,7,19*
O=C(N/C(=C/c1cccc([N+](=O)[O-])c1)C(=O)N1CCCCC1)c1ccco1,32*,-3,-2,2,1,-10
O=C(NCc1ccco1)c1ccc(CN2CCOCC2)cc1,11,0,0,22,-8,19*
COc1ccc(C(CNC(=O)CSc2ccccc2C)N(C)C)cc1 (stereo not given),20,-6,-12,-15,1,-7
OC(C#CCN1CCCC1)(c1ccccc1)c1ccccc1,99*,-7,-7,100*,-25,-17

# Compound activity: PubChem, The Scripps Research Institute Molecular Screening Center
